Laboratory results published in ChEMBL document CHEMBL1158431, “Anti-inflammatory cembranolides from the soft coral Lobophytum durum” (2009).
Calls of active or inactive are those of the source. The rule behind the calls is not given here.

Legend:
[1] = tested on: RAW264.7; assay: Antiinflammatory activity in LPS-stimulated mouse RAW264.7 cells assessed as iNOS protein expression at 10 uM after 16 hrs by immunoblot analysis relative to control; conditions: RAW264.7, 16 h
[2] = tested on: Human betaherpesvirus 5; assay: Inhibition of HCMV UL76 encoded endonuclease expressed in Escherichia coli BL21 (DE3)-RIL assessed as inhibition of supercoiled double stranded phi X 174 bacteriophage DNA cleavage after 1 hr by agarose gel electrophoresis
Outline: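 Calmodulin-tagged HCMV UL76 endonuclease purified from E. coli BL21-codon DE3-RIL carrying pCBP-UL76. Serially diluted compound incubated with 1 µg CsCl-purified supercoiled dsDNA φX174, reaction buffer and enzyme at 37 °C for 1 h. Products resolved on 1% agarose gel. IC50 is the concentration giving 50% inhibition of substrate cleavage.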

[3] = tested on: Salmonella enterica subsp. enterica; assay: Antibacterial activity against Salmonella enteritidis ATCC 13076 up to 100 ug/disk after 24 hrs by agar well diffusion method; format: functional, organism-based; conditions: Salmonella enterica subsp. enterica serovar Enteritidis, in the assay text read “paper disk diffusion method” for “agar well diffusion method”
Outline: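 S. enteritidis ATCC13076 grown in LB broth 24 h at 37 °C. Broth culture (0.3 mL) mixed into 0.7% LB soft agar and layered over 1.5% LB hard agar. Compound applied to 8 mm paper disks at 2 μg/μL, tested up to 100 μg/disk. Ampicillin (5 μg/μL) and solvent served as controls. Plates incubated 24 h at 37 °C.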

[4] = tested on: RAW264.7; assay: Antiinflammatory activity in LPS-stimulated mouse RAW264.7 cells assessed as inhibition of COX2 protein expression at 10 uM after 16 hrs by immunoblot analysis relative to control; format: functional
Outline: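 RAW 264.7 macrophages (ATCC TIB-71) stimulated with E. coli LPS (0.01 μg/mL) for 16 h with or without compound. Cells washed in ice-cold PBS, lysed, and spun at 20,000g for 30 min at 4 °C. Equal protein loaded for SDS-PAGE and transferred to PVDF. Blots probed 180 min with anti-iNOS or anti-COX-2 (1:1000) and detected by ECL. Levels expressed relative to LPS-only cells. CAPE 10 µM used as reference.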

[5] = tested on: RAW264.7; assay: Antiinflammatory activity in LPS-stimulated mouse RAW264.7 cells assessed as COX2 protein expression at 10 uM after 16 hrs by immunoblot analysis relative to control; conditions: RAW264.7, 16 h

Compound | iNOS protein level (% of LPS control) at 10 µM [1] [%] | inhibition [2] | inhibition [3] | inhibition [4] | Activity [4] | COX-2 protein level (% of LPS control) at 10 µM [5] [%]
C=C1C(=O)O[C@@H]2[C@@H]1C[C@H](OC(C)=O)[C@@](O)(COC(C)=O)CC/C=C(\C)CC/C=C(\C)[C@H]2O (relative stereo) [DURUMOLIDE G] | 7.3 | inactive | inactive | inactive | – | –
C=C1C(=O)O[C@@H]2[C@@H]1C[C@H](OC(C)=O)[C@@](O)(COC(C)=O)CC/C=C(\C)CC/C=C(\C)[C@H]2OC(C)=O (relative stereo) [DURUMOLIDE H] | 22.6 | inactive | inactive | – | inactive | –
C=C1C(=O)O[C@@H]2[C@@H]1C[C@H]1O[C@]1(COC(C)=O)CC/C=C(\C)[C@@H](O)C/C=C(\C)[C@H]2OC(C)=O (relative stereo) [DURUMOLIDE I] | 6.2 | inactive | inactive | inactive | – | –
C=C1C(=O)O[C@H]2C(=O)/C(C)=C/CC/C(C)=C/CC[C@@]3(CO)O[C@@H]3C[C@H]12 (relative stereo) [DURUMOLIDE K] | 5.7 | inactive | inactive | – | – | 71.6
C=C1C(=O)O[C@H]2C(=O)/C(C)=C/CC/C(C)=C/CC[C@@]3(C=O)O[C@@H]3C[C@H]12 (relative stereo) [DURUMOLIDE L] | 1.2 | inactive | inactive | inactive | – | –
O=C(/C=C/c1ccc(O)c(O)c1)OCCc1ccccc1 [CAFFEIC ACID PHENETHYL ESTER] | 1.5 | – | – | – | – | 70.2
C=C1C(=O)O[C@H]2C/C(C)=C/CC/C(C)=C/CC[C@](O)(COC(C)=O)[C@@H](O)C[C@H]12 [DURUMOLIDE F] | 0.8 | inactive | inactive | – | – | 47.8
C=C1C(=O)O[C@@H]2[C@@H]1C[C@H]1O[C@]1(C)CC/C=C(\C)CC/C=C(\C)[C@H]2O [DURUMOLIDE J] | 0.1 | inactive | inactive | inactive | – | –
C=C1C(=O)O[C@H]2C/C(C)=C/CC/C(C)=C/CC[C@@]3(CO)O[C@@H]3C[C@H]12 [SINULAROLIDE D] | 2.2 | inactive | inactive | inactive | – | –
